Compounds with a hit are over-represented: about 0.74% of the library has one in this group of screens.
Tn7 DDE FP = inhibitors of Tn7 peptide binding to human fibrin DD(E). FP displacement of FITC-Tn7 peptide from fibrin DD(E); 0% = median of compound wells per plate. inhibition, % at 8.3 µM. hit rate 0.13% among 370,000. AID 720508;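 active = inhibition above the mean of compounds falling within the control limits plus 3 SD of them, cut at about 14% in these data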;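 also: 0% = plate median of compound wells and 100% = 10 µM Aha-Tn7 peptide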
Target sequence (P02675 whole entry, looked up): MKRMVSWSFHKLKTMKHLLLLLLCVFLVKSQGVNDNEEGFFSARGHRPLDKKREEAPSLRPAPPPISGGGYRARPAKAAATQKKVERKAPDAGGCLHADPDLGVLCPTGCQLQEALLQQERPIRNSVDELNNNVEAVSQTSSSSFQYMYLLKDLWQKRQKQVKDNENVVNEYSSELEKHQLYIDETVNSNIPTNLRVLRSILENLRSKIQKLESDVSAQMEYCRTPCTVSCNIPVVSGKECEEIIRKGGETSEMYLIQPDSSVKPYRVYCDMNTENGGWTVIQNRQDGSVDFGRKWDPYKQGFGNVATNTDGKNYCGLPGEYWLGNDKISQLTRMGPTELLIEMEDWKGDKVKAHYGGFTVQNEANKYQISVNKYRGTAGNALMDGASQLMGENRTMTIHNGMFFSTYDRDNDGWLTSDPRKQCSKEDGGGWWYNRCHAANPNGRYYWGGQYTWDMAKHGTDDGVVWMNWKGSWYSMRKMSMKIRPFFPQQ
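Assay system: Human fibrin DD(E) protein | Medium: Tris buffer with calcium and detergent, pH 7.8 | Reagent: 0.1 µM fluorescent Tn7 | Compound dosing: Single point at 8.3 µM | Times: 10 min preincubation, 3 h with tracer, room temperature | Detection: Fluorescence polarization of the labelled Tn7 tracer | Controls: Aha-Tn7 high control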
ASAP1 inh = blocks human ASAP1-stimulated Arf1 GTP hydrolysis; AID 624377; inhibition, % at 16.5 µM; hit rate 0.19% among 360,000; Q9ULH1; GDP FP detection; in the data active = inhibition above about 25%;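 also: 0% = vehicle with enzyme and substrate and 100% = no enzyme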
ARFGAP1 inh = inhibits rat ARF GTPase activating protein 1; Arfgap1-stimulated ARF1 GTP hydrolysis, GDP FP detection; AID 651572; Q62848; hit rate 0.26% among 360,000; inhibition, % at 16.5 µM;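 active = inhibition above a per-plate limit, mean inhibition of low control wells plus 3 SD, cut at about 25% in these data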;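 also: 0% = DMSO wells with enzyme and 100% = wells lacking Arfgap1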
Target sequence (Q62848 1-136 limits assumed): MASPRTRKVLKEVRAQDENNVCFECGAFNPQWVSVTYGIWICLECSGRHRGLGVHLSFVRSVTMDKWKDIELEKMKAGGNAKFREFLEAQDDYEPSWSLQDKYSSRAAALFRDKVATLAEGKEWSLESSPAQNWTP
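System: truncated rat Arfgap1 GAP domain / Medium: HEPES-based buffer, pH 7.5 / Also added: N-terminally truncated human ARF1-GTP substrate / Incubation: enzyme reaction 120 min at 25 °C after 20 min preincubation / Measured by: FP of antibody-bound GDP Alexa 633 tracer, ex 620/em 688 nm / Replicates: singlicate, each compound tested once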
Tn6 DDE FP = disrupts Tn6 cyclic peptide binding to fibrin D-Dimer-E complex; Fibrin DD(E) TRITC-Tn6 fluorescence polarization displacement; inhibition, % at 8.3 µM; P02675; hit rate 0.21% among 370,000; AID 720509;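 active = inhibition above a per-campaign cutoff: mean of compounds within control limits plus 3 SD, cut at about 15% in these data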;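 also: 0% = median of all compound wells on the plate and 100% = blocking peptide control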
DDE Tn6 FP ctr = counter-screen hit for Tn6 peptide-fibrin DD(E) binding disruption | TRITC-Tn6 fluorescence polarization displacement; 0% = median of compound wells, not DMSO | hit rate 2% among 680 | inhibition, % at 8.3 µM | shares compounds with Tn6 DDE FP;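 active = inhibition above the mean of test compounds lying between the control limits plus 3 SD of those, cut at about 14% in these data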;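 also: 0% = median of compound wells and 100% = wells with Aha-Tn7 blocking peptide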
Tn6 DDE conf = confirmation of inhibitors of Tn6 binding to human fibrin DD(E). shares compounds with Tn6 DDE FP. FP displacement of TRITC-Tn6 peptide from DD(E); 0% = per-plate median of test wells. inhibition, % at 8.3 µM. hit rate 10% among 680;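 active = inhibition above the mean of compounds lying within the control limits plus 3 SD, cut at about 16% in these data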;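 also: 100% = high control wells holding a competing inhibitor peptide at 10 µM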
* = called active by the depositor.

What do the screens show for `O=C(COc1cccc2cccnc12)N/N=C/c1ccccc1O`?
Tn7 DDE FP: 0; ASAP1 inh: 4; ARFGAP1 inh: -8; Tn6 DDE FP: 0

How did N=c1c[n+](N2CCOCC2)[n-]o1 do in these assays?
Tn7 DDE FP: 1; ASAP1 inh: 0; ARFGAP1 inh: -2; Tn6 DDE FP: 19*; DDE Tn6 FP ctr: -8; Tn6 DDE conf: -19

How did Cn1c(=O)cc2c3c(c(N4CCCCC4)ccc31)C(=O)c1ccccc1-2 do in these assays?
Tn7 DDE FP: 5; ASAP1 inh: 4; ARFGAP1 inh: -7; Tn6 DDE FP: 59*; DDE Tn6 FP ctr: 2; Tn6 DDE conf: 23*

Results for COc1ccc(-n2c(C)c(C)c3c(NCCN(C)C)ncnc32)cc1 ?
Tn7 DDE FP: 1; ASAP1 inh: -6; ARFGAP1 inh: 5; Tn6 DDE FP: -1

How did CN1CCC(OC(=O)COc2ccccc2)CC1 do in these assays?
Tn7 DDE FP: -2; ASAP1 inh: 0; ARFGAP1 inh: -2; Tn6 DDE FP: 2

What do the screens show for `COC(=O)CCN(Cc1cccc(OC)c1OC)S(=O)(=O)c1ccccc1Br`?
Tn7 DDE FP: 3; ASAP1 inh: -1; ARFGAP1 inh: -2; Tn6 DDE FP: -15

What do the screens show for `COc1ccc(Cl)cc1NC(=O)COC(=O)CCNC(C)=O`?
Tn7 DDE FP: 6; ASAP1 inh: -1; ARFGAP1 inh: -5; Tn6 DDE FP: 17*; DDE Tn6 FP ctr: 9; Tn6 DDE conf: 5

What do the screens show for `CCCCN1CC(COCc2ccccc2)Oc2cccc(Sc3ccc(OC)c(OC)c3)c2S1(=O)=O` (centres undefined)?
Tn7 DDE FP: -2; ASAP1 inh: 2; ARFGAP1 inh: -4; Tn6 DDE FP: -13

How did COc1ccc(OC)c(S(=O)(=O)N2CCCCC2C(=O)N2CCN(Cc3ccc(F)cc3)CC2)c1 (centres undefined) do in these assays?
Tn7 DDE FP: 1; Tn6 DDE FP: 5

Results for CCCCCCCCN1C(=O)[C@H](CC(=O)NCc2cccc3ccccc23)C[C@@]2(C(=O)OCC)CCC=C12 ?
Tn7 DDE FP: 3; ASAP1 inh: -14; ARFGAP1 inh: 3; Tn6 DDE FP: -6

What do the screens show for `O=C(NCc1ccc(C(F)(F)F)cc1)C1CC(c2ccc(C(F)(F)F)cc2)=NO1` (centres undefined)?
Tn7 DDE FP: 5; ASAP1 inh: 2; ARFGAP1 inh: 9; Tn6 DDE FP: 2

What do the screens show for `CCN(CC)c1ccc(/C=C/c2cc(-c3ccccc3)c3ccccc3n2)cc1`?
Tn7 DDE FP: 0; ASAP1 inh: 11; ARFGAP1 inh: -2; Tn6 DDE FP: 17*; DDE Tn6 FP ctr: -11; Tn6 DDE conf: -8

How did COc1ccc(-c2nnc3c4ccccc4c(C)nn23)cc1S(=O)(=O)N1CCN(CCO)CC1 do in these assays?
Tn7 DDE FP: -3; ASAP1 inh: 0; ARFGAP1 inh: 0; Tn6 DDE FP: 23*; DDE Tn6 FP ctr: 3; Tn6 DDE conf: 0

How did Cc1ccc2c(C)c(C(=O)Nc3ccc(S(N)(=O)=O)cc3)oc2c1C do in these assays?
Tn7 DDE FP: 5; ASAP1 inh: 4; ARFGAP1 inh: 3; Tn6 DDE FP: 26*; DDE Tn6 FP ctr: 4; Tn6 DDE conf: -94

How did Cc1ccc(Cl)cc1NC1=C/C(=N\S(=O)(=O)c2cccs2)c2ccccc2C1=O do in these assays?
Tn7 DDE FP: -2; ASAP1 inh: 19; ARFGAP1 inh: 11; Tn6 DDE FP: 53*; DDE Tn6 FP ctr: 8; Tn6 DDE conf: 6

Results for CCCCc1c(-c2ccccc2OC)ncn1Cc1cccc(F)c1 ?
Tn7 DDE FP: -2; ASAP1 inh: 6; ARFGAP1 inh: -7; Tn6 DDE FP: -4

How did C[C@@H]1CN([C@H](C)CO)C(=O)c2cc(NC(=O)Nc3ccc(C(F)(F)F)cc3)ccc2O[C@H]1CN(C)S(=O)(=O)c1ccccc1 do in these assays?
Tn7 DDE FP: -4; ASAP1 inh: 5; ARFGAP1 inh: 11; Tn6 DDE FP: 48*; DDE Tn6 FP ctr: 14*; Tn6 DDE conf: 3

Results for COc1cccc(NC(=O)CN2C(=O)NC3(CCCCCC3)C2=O)c1 ?
Tn7 DDE FP: 5; ASAP1 inh: 0; ARFGAP1 inh: 21; Tn6 DDE FP: 15*; DDE Tn6 FP ctr: 5; Tn6 DDE conf: -1

What do the screens show for `C[C@H]1COC(=O)[C@@H](Cc2ccc(F)cc2)C/C=C\C[C@@H](CC(=O)NCCO)C(=O)N1`?
Tn7 DDE FP: 0; ASAP1 inh: 8; ARFGAP1 inh: 3; Tn6 DDE FP: -2

How did CCCC(=Nc1ccc(N)cc1)C1=C(O)C(C(=O)OC)C(C)(C)CC1=O (centres undefined) do in these assays?
Tn7 DDE FP: 4; ASAP1 inh: -6; ARFGAP1 inh: -8; Tn6 DDE FP: 126*; DDE Tn6 FP ctr: 5; Tn6 DDE conf: 17*

How did COC(=O)c1cc(=O)nc(NN=C(C)C)s1 do in these assays?
Tn7 DDE FP: 2; ASAP1 inh: -2; ARFGAP1 inh: -9; Tn6 DDE FP: -6

What do the screens show for `Cc1cccc(NC(=O)CNC(=O)[C@@H](Cc2ccccc2)NC(=O)[C@H]2O[C@@H](n3ccc(N)nc3=O)[C@H](O)[C@@H]2O)c1C`?
Tn7 DDE FP: -1; ASAP1 inh: 0; ARFGAP1 inh: 13; Tn6 DDE FP: 5

Results for Cn1c(NCCc2ccccc2)cc(=O)n(C)c1=O ?
Tn7 DDE FP: 4; ASAP1 inh: -2; ARFGAP1 inh: -19; Tn6 DDE FP: -3

Results for CCc1c(-c2ccccc2)ncn1CCc1ccccc1OC ?
Tn7 DDE FP: 3; ASAP1 inh: 2; ARFGAP1 inh: -10; Tn6 DDE FP: 8

How did CC1CCCN(C(=O)Nc2ccc([N+](=O)[O-])cc2)C1 (centres undefined) do in these assays?
Tn7 DDE FP: 1; ASAP1 inh: 12; ARFGAP1 inh: 2; Tn6 DDE FP: 5

Results for CCOC(=O)C1CSCCS(=O)(=O)N1Cc1ccccc1C (centres undefined) ?
Tn7 DDE FP: 4; ASAP1 inh: 1; ARFGAP1 inh: 10; Tn6 DDE FP: 3

What do the screens show for `O=C(Nc1ccc(Cl)cn1)C1CCN(c2ncnc3c2nc2n3CCCCC2)CC1`?
Tn7 DDE FP: -1; ASAP1 inh: 3; ARFGAP1 inh: -4; Tn6 DDE FP: 17*; DDE Tn6 FP ctr: -3; Tn6 DDE conf: -3

Results for COc1ccc2c(c1OC)c(=O)n1c3ccc(OC(C)C(=O)NCCN4CCOCC4)cc3c3ccnc2c31 (centres undefined) ?
Tn7 DDE FP: 2; ASAP1 inh: 6; ARFGAP1 inh: 11; Tn6 DDE FP: 27*; DDE Tn6 FP ctr: -5; Tn6 DDE conf: -5
